This passage reports IC50 and inhibition results from ChEMBL document CHEMBL1944616, “Benzoxaborole antimalarial agents. Part 2: Discovery of fluoro-substituted 7-(2-carboxyethyl)-1,3-dihydro-1-hydroxy-2,1-benzoxaboroles” (Bioorg Med Chem Lett, 2012).

The term IC50 denotes the midpoint of a concentration-inhibition curve. Lower therefore signals greater potency.

Structures are written as SMILES. Where only a bound is given, the exact number is not on record here.

Series [1] deals with Plasmodium falciparum. The experiment in a line: Antimalarial activity against ring stage Plasmodium falciparum 3D7 infected in human erythrocytes after 48 hrs by flow cytometry. It is filed as functional, organism-based. The following applies: 3D7, 48 h. For orientation: A flow cytometer gives signals particle by particle.
The nature of series [2]: Growth inhibition of human Jurkat cells at 25 uM after 72 hrs by MTT assay. In kind it is cell-based. The following applies: read-out: GI. The method, boiled down: (§1)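 Cytotoxicity counter-screen on human Jurkat (T cell) and human HeLa (cervical carcinoma) cell lines. Selected compounds were tested at one fixed concentration each.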
Series [3] is described as follows: Growth inhibition of human HeLa cells at 25 uM after 72 hrs by MTT assay. In kind it is cell-based. The following applies: read-out: GI. The method, boiled down: as §1
(Tetrazolium assays rely on reduction of a dye to a coloured formazan, in cell work by metabolically active cells.)

`O=C(O)C(F)Cc1cccc2c1B(O)OC2` (stereo not given) showed an IC50 in series [1] of 830 nM.

Consider `O=C(O)C1CCc2ccc3c(c2C1)B(O)OC3` (stereo not given), for which the IC50 in series [1] is 1820 nM.

The compound `O=C(O)CCc1cc(F)cc2c1B(O)OC2` came in with a half-inhibitory concentration (IC50) in series [1] of 61 nM. `O=C1C(O)=C([C@H]2CC[C@H](c3ccc(Cl)cc3)CC2)C(=O)c2ccccc21` [ATOVAQUONE] came in with an IC50 in series [1] of 1 nM. With `Cc1ccc(CCC(=O)O)c2c1COB2O`, inhibition in series [1] was half-maximal at 1450 nM (IC50).

`O=C(O)CCc1c(Cl)ccc2c1B(O)OC2` showed an IC50 in series [1] of 750 nM. `COc1cc(CCC(=O)O)c2c(c1)COB2O` had an IC50 in series [1] of 3480 nM. The same measure, in the same setting: the value for `O=C(O)CCc1cc(Cl)cc2c1B(O)OC2` was 1330 nM. Turning to `O=P(O)(O)CCc1cccc2c1B(O)OC2`, the inhibition at 72 h, 25 µM in series [2] is 3%; in series [3], 26%. The compound further returned a half-inhibitory concentration (IC50) in series [1] greater than 5000 nM. On to `O=C1NC(=O)C(Cc2cccc3c2B(O)OC3)N1` (stereo not given), for which the inhibition at 72 h, 25 µM in series [2] amounted to 14.1%; in series [3], 67.7%. Further, the IC50 in series [1] is greater than 5000 nM. In series [1], `CC(=O)Nc1ccc(CCC(=O)O)c2c1COB2O` came in with an IC50 greater than 5000 nM.
